In PMC7261135 (Journal of medicinal chemistry, 2020):
Like-named read-outs stand apart in the source and are kept apart here.

Columns and labels:
[1] = in vitro plasma stability; assay type: in vitro ADME; settings: rat plasma (rat serum)
In short: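 Test compound incubated in rat serum, with diltiazem run alongside as assay QC control.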

[2] = solution stability at pH 5.0, 7.4, 9.4; assay type: physicochemical
[3] = ex vivo biodistribution of [^18F]15; assay type: in vivo; settings: male Sprague Dawley rats
mGluR4 [4] = biological target: T1, mGluR4 (Rattus norvegicus, UniProt P31423); assay: PET imaging of [^18F]15, baseline; assay type: in vivo, Sprague Dawley rats; settings: rats
mGluR4 [5] = biological target: T2, mGluR4 (Homo sapiens, UniProt Q14833); assay: competitive binding assay with [^3H]4 in mGluR4 transfected CHO cells
[6] = liver microsomal stability; assay type: in vitro ADME, rat
mGluR4 [7] = biological target: T1, mGluR4; assay: PET blocking studies of [^18F]15 binding; assay type: in vivo, Sprague Dawley rats; settings: rats
In short: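 Male Sprague Dawley rats under isoflurane/nitrous oxide (1.0–1.5% isoflurane) with a tail-vein catheter. Blocker 1, 2 or 3 mg/kg in saline with 10% DMSO, 5% Tween-20, 85% PBS, given 1 min before iv tracer (18–34 MBq). Dynamic PET 60 min, CT for attenuation correction, MLEM reconstruction. Regional time-activity curves; blocking as percent change from baseline scans.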

mGluR4 [8] = biological target: T2, mGluR4; assay: mGluR4 Gi fold shift assay; assay type: cell-based
In short: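 Split-luciferase GloSensor cAMP biosensor read-out of Gi-coupled mGluR4 signalling. L-SOP concentration-response curves were run with test compound at 3.0 μM and the leftward shift measured; efficacy given relative to glutamate maximum. Data from NIMH PDSP, averaged over at least three independent determinations run in triplicate.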

[9] = Log D7.4, scaled-down shake flask method using [^18F]15; assay type: physicochemical; settings: octanol/phosphate buffer, pH 7.4
In short: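 Radiolabelled test compound (74 kBq) was partitioned between octanol and pH 7.4 phosphate buffer, vortexed 2 min and centrifuged 2 min, and both phases were sampled. An octanol aliquot went into fresh octanol/buffer and the cycle was repeated to give six sets. Gamma counting; Log D = log(octanol counts × 10 / buffer counts).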

[10] = rat liver microsomes with NADPH

T2 sequence (Q14833 33-912): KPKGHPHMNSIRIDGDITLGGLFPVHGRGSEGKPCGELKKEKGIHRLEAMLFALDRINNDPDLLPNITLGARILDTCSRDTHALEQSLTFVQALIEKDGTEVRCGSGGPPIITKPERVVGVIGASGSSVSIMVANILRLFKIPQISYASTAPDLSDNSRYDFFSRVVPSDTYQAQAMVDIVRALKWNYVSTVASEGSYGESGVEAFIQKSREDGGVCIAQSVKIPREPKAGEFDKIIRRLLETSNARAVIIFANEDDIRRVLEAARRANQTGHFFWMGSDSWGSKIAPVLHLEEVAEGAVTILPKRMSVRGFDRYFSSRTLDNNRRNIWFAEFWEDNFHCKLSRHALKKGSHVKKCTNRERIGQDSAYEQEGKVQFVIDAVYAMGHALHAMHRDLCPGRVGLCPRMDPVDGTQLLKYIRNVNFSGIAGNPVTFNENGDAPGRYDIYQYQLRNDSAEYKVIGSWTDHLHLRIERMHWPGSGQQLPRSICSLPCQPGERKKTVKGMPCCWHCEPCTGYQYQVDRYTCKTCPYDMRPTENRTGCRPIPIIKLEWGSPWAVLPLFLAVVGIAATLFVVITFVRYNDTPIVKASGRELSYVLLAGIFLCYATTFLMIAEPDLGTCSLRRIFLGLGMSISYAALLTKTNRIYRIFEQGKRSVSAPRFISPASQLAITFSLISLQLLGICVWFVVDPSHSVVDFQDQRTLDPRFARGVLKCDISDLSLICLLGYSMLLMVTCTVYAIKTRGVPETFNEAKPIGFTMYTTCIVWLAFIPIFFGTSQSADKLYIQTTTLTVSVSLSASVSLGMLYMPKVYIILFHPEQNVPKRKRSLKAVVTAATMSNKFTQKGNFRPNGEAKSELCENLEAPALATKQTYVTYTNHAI
T1 sequence (P31423 33-912): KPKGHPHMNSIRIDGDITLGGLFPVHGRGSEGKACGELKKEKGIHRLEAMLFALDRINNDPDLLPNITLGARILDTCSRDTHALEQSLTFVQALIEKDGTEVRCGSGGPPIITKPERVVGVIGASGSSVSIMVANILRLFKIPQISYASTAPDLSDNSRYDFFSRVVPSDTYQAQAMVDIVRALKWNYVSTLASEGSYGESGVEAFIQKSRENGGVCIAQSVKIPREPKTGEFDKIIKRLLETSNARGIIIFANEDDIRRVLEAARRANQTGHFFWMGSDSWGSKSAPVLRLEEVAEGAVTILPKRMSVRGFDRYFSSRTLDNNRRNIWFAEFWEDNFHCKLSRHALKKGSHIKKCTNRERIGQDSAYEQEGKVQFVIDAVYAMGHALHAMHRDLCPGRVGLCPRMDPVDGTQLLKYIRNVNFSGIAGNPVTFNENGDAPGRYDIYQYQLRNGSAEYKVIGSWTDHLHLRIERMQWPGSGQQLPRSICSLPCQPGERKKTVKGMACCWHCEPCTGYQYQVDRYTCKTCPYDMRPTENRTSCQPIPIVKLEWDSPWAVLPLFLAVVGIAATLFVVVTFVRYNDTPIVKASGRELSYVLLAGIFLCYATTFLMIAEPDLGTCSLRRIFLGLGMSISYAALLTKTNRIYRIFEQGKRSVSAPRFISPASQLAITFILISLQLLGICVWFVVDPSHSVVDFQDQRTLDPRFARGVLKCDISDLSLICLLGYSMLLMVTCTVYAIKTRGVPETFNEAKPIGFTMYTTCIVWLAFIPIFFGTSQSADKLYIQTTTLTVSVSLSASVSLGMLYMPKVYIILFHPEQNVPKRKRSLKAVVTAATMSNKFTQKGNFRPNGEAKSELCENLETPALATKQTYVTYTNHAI

SMILES: COc1cc(NC(=O)c2ccccn2)ccc1Cl [Compound 4]
- The plasma stability: The intact ± SEM at 120 (min%) [1]: 98.2 ± 6.3%
- The solution stability: The intact ± SEM at 120 min ([2]; pH = 5.0): 92.7 ± 3.1%
- The solution stability: The intact ± SEM at 120 min ([2]; pH = 7.4): 97.3 ± 1.1%
- The solution stability: The intact ± SEM at 120 min ([2]; pH = 9.4): 89.1 ± 2.1%

SMILES: [2H]C([2H])([18F])Sc1cc(NC(=O)c2ccccn2)ccc1Cl [[^18F]15, [^18F]-N-(4-chloro-3-((fluoromethyl-d2)thio)phenyl)-picolinamide]
- accumulation in brain ([3]; at 10 min after iv injection): 0.41±0.18 % ID/g
- accumulation in heart ([3]; at 20 min after iv injection): 0.50±0.08 % ID/g
- accumulation in liver ([3]; at 20 min after iv injection): 1.33±0.12 % ID/g
- accumulation in lungs ([3]; at 20 min after iv injection): 0.58±0.17 % ID/g
- accumulation in kidneys ([3]; at 30 min after iv injection): 0.93±0.57 % ID/g
- time of highest accumulation in the thalamus (mGluR4 [4]; after administration of the ligand): about 2 min
- maximum average uptake in the thalamus (mGluR4 [4]; time interval 1–10 min after administration): 1.77±0.26 % ID/cc

SMILES: CSc1cc(NC(=O)c2ccccn2)ccc1Cl [Compound 13]
- The plasma stability: The intact ± SEM at 120 (min%) [1]: 91.5 ± 2.5%
- IC50 (mGluR4 [5]; read-out: IC50±SE, mGluR4 transfected CHO cells, 2 nM [^3H]4, test compound 0.01 nM to 10 μM): 3.5 ± 0.7 nM
- The solution stability: The intact ± SEM at 120 min ([2]; pH = 5.0): 85.9 ± 0.8%
- The solution stability: The intact ± SEM at 120 min ([2]; pH = 7.4): 87.9 ± 3.4%
- The solution stability: The intact ± SEM at 120 min ([2]; pH = 9.4): 89.3 ± 1.3%
- The microsome stability Clint [6, 10]: 54.8 μL/min /mg protein
- The microsome stability t1/2 [6, 10]: 25.3 min
- blocking of [^18F]15 binding in striatum (mGluR4 [7]; blocking agent 1 mg/kg): 18%
- blocking of [^18F]15 binding in striatum (mGluR4 [7]; blocking agent 2 mg/kg): 20%
- blocking of [^18F]15 binding in striatum (mGluR4 [7]; blocking agent 3 mg/kg): 28%
- blocking of [^18F]15 binding in the whole brain (mGluR4 [7]; blocking agent 1, 2 or 3 mg/kg, 1 min before tracer): 22–25%

SMILES: COc1ccc([C@@H]2Sc3ccccc3N(CCN(C)C)C(=O)[C@@H]2OC(C)=O)cc1 [Diltiazem]
- The plasma stability: The intact ± SEM at 120 (min%) [1]: 49.0 ± 10.6%
- The solution stability: The intact ± SEM at 120 min ([2]; pH = 5.0): 94.7 ± 1.4%
- The solution stability: The intact ± SEM at 120 min ([2]; pH = 7.4): 99.0 ± 5.7%
- The solution stability: The intact ± SEM at 120 min ([2]; pH = 9.4): 69.8 ± 2.6%

SMILES: [2H]C([2H])(F)Sc1cc(NC(=O)c2ccccn2)ccc1Cl [Compound 15, N-(4-Chloro-3-((fluoromethyl-d2)thio)phenyl)picolinamide]
- The plasma stability: The intact ± SEM at 120 (min%) [1]: 84.5 ± 10.2%
- leftward shift of agonist (L-SOP) response curve (mGluR4 [8]; at 3.0 μM): 7.5 fold
- Emax at 3 µM (mGluR4 [8]; read-out: Glu Max efficacy): 98.3%
- IC50 (mGluR4 [5]): 3.5 ± 0.5 nM
- The solution stability: The intact ± SEM at 120 min ([2]; pH = 5.0): 87.1 ± 0.9%
- The solution stability: The intact ± SEM at 120 min ([2]; pH = 7.4): 88.3 ± 1.9%
- The solution stability: The intact ± SEM at 120 min ([2]; pH = 9.4): 84.3 ± 1.8%
- microsomal CLint ([6]; rat, liver microsomes): 24.2 µL/min/mg
- logD [9]: 3.82
